Measurements: ChEMBL document CHEMBL1123133, “1H-2-Benzopyran-1-one derivatives, microbial products with pharmacological activity. Conversion into orally active derivatives with antiinflammatory and antiulcer activities” (J Med Chem, 1985)

Legend:
Rattus norvegicus [1] = assay: Concentration 5f detected in blood of rat 3 hr after an oral dose of 200 mg/kg; ND is Not Detected; format: ADME, organism-based; set-up: dose 200 mg/kg, route oral; settings: in vivo
Procedure, shortened: (§1)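 Male Wistar rats (120–160 g), 5–7 per group, fasted 24 h, given 200 mg/kg orally as aqueous HCl salt formulation (drug/glycerin/HCO-60 1/12/0.05 by weight). Jugular blood taken under ether at 1 or 3 h into citric acid; plasma deproteinized with ethanol (acetone for 5d) and analysed by C18 HPLC at 254 nm. Values recovery-corrected, mean of 6–7 rats.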

Rattus norvegicus [2] = assay: Concentration 1 detected in blood of rat 1 hr after an oral dose of 200 mg/kg; ND is Not Detected; format: ADME, organism-based; set-up: dose 200 mg/kg, route oral; settings: in vivo; procedure, shortened: as §1
Rattus norvegicus [3] = assay: Gastroprotective activity as % protection against stress ulcers in 5 rats after an oral dose of 50 mg/kg; format: functional
Procedure, shortened: (§2)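 Stress ulcer by restraint and water immersion: male Wistar rats (160–180 g), fasted 24 h, given test compound po or ip as HCl salt in aqueous glycerin/HCO-60 formulation (1/12/0.05 by weight). Vehicle-only controls. After 1 h, restrained in net cage and immersed in 21 °C water for 6 h. Percent ulcer inhibition calculated; five rats per dose.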

Rattus norvegicus [4] = assay: Gastroprotective activity as % protection against stress ulcers in 5 rats after an oral dose of 25 mg/kg; format: functional; procedure, shortened: as §2
Rattus norvegicus [5] = assay: Concentration 5f detected in blood of rat 1 hr after an oral dose of 200 mg/kg of the compound; ND is Not Detected; format: ADME, organism-based; set-up: dose 200 mg/kg, route oral; settings: in vivo; procedure, shortened: as §1
Rattus norvegicus [6] = assay: Gastroprotective activity as % protection against stress ulcers in 5 rats after an oral dose of 100 mg/kg; format: functional; procedure, shortened: as §2
Rattus norvegicus [7] = assay: Concentration 6f detected in blood of rat 1 hr after an oral dose of 200 mg/kg; ND is Not Detected; format: ADME, organism-based; set-up: dose 200 mg/kg, route oral; settings: in vivo; procedure, shortened: as §1
[8] = Lipid solubility measured as chloroform-water partition coefficient; format: physicochemical
Procedure, shortened: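 Partition between chloroform and 10 mM phosphate buffer pH 7.5 (1:1 volume); drug at 1 mg/mL initially in aqueous phase, shaken 20 min at 20 °C, centrifuged, both phases quantified by HPLC. HCl salts used.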

[9] = Solubility in water, tested as a HCl salt; format: physicochemical; settings: read-out: S
Procedure, shortened: (§3)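 HCl salts suspended in excess in water or 10 mM phosphate buffer pH 7.5, sonicated 10 min at 20 °C to saturation, centrifuged; supernatant quantified by HPLC.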

Rattus norvegicus [10] = assay: Gastroprotective activity as % protection against stress ulcers in 5 rats after an intraperitoneal dose of 25 mg/kg; format: functional; procedure, shortened: as §2
[11] = Solubility in phosphate buffer, tested as a HCl salt; format: physicochemical; procedure, shortened: as §3
Rattus norvegicus [12] = assay: Gastroprotective activity as % protection against stress ulcers in 5 rats after an intraperitoneal dose of 50 mg/kg; format: functional; procedure, shortened: as §2
Rattus norvegicus [13] = assay: % recovery of the compound, compound 1 and compound 6a from whole blood of 7 wistar rats after an oral dose of the compound; format: ADME, organism-based; settings: in vivo
Rattus norvegicus [14] = assay: Concentration 1 detected in blood of rat 3 hr after an oral dose of 200 mg/kg; ND is Not Detected; format: ADME, organism-based; set-up: dose 200 mg/kg, route oral; settings: in vivo; procedure, shortened: as §1
Rattus norvegicus [15] = assay: Concentration 6f detected in blood of rat 3 hr after an oral dose of 200 mg/kg; ND is Not Detected; format: ADME, organism-based; set-up: dose 200 mg/kg, route oral; settings: in vivo; procedure, shortened: as §1
[16] = Concentration detected in blood of rat 1 hr after an oral dose of 200 mg/kg; format: ADME, organism-based; set-up: dose 200 mg/kg, route oral; procedure, shortened: as §1
[17] = Concentration detected in blood of rat 3 hr after an oral dose of 200 mg/kg of the compound; format: ADME, organism-based; set-up: dose 200 mg/kg, route oral; procedure, shortened: as §1
Rattus norvegicus [18] = assay: % recovery 1 from whole blood of 7 wistar rats after an oral dose of the compound; format: ADME, organism-based; settings: in vivo
Rattus norvegicus [19] = assay: Gastroprotective activity as % protection against stress ulcers in 5 rats after an intraperitoneal dose of 12.5 mg/kg; format: functional; procedure, shortened: as §2
Rattus norvegicus [20] = assay: Antiinflammatory activity evaluated as Minimum effective oral dose that inhibits adjuvant arthritis in rats; format: functional
Procedure, shortened: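 Adjuvant arthritis: male Sprague-Dawley rats (180–200 g), 8–10 per group, injected in right hind paw with Mycobacterium butyricum powder in corn oil (0.6 mg/0.1 mL). Oral dosing started 1 h after adjuvant, then daily for 18 days; observed 28 days. Minimum effective dose recorded.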

Rattus norvegicus [21] = assay: Antiinflammatory activity evaluated as Minimum effective oral dose that inhibits carrageenan paw edema in rat; format: functional
Rattus norvegicus [22] = assay: Antiinflammatory activity evaluated as Minimum effective oral dose that inhibits bradykinin paw edema in rat; format: functional
Cavia porcellus = assay: Antiinflammatory activity evaluated as Minimum effective oral dose that inhibits dextran UV erythema in guinea pig; format: functional
Rattus norvegicus [23] = assay: Antiinflammatory activity evaluated as Minimum effective oral dose that inhibits dextran paw edema in rat; format: functional
Rattus norvegicus [24] = assay: Concentration 5e detected in blood of rat 1 hr after an oral dose of 200 mg/kg of the compound; format: ADME, organism-based; set-up: dose 200 mg/kg, route oral; settings: in vivo; procedure, shortened: as §1
Rattus norvegicus [25] = assay: Concentration 6e detected in blood of rat 1 hr after an oral dose of 200 mg/kg of the compound; format: ADME, organism-based; set-up: dose 200 mg/kg, route oral; settings: in vivo; procedure, shortened: as §1
Rattus norvegicus [26] = assay: Concentration 1 detected in blood of rat 1 hr after an oral dose of 200 mg/kg; ND is Not Detected.; format: ADME, organism-based; set-up: dose 200 mg/kg, route oral; settings: in vivo; procedure, shortened: as §1
Rattus norvegicus [27] = assay: Concentration 1 detected in blood of rat 3 hr after an oral dose of 200 mg/kg; ND is Not Detected.; format: ADME, organism-based; set-up: dose 200 mg/kg, route oral; settings: in vivo; procedure, shortened: as §1
Rattus norvegicus [28] = assay: Concentration 5e detected in blood of rat 3 hr after an oral dose of 200 mg/kg of the compound; format: ADME, organism-based; set-up: dose 200 mg/kg, route oral; settings: in vivo; procedure, shortened: as §1
Rattus norvegicus [29] = assay: Concentration 6e detected in blood of rat 3 hr after an oral dose of 200 mg/kg of the compound; format: ADME, organism-based; set-up: dose 200 mg/kg, route oral; settings: in vivo; procedure, shortened: as §1

## CCCCCCNC1CC(=O)OC1C(O)C(=O)NC(CC(C)C)C1Cc2cccc(O)c2C(=O)O1 (stereo unspecified)
Rattus norvegicus [1]
  Concentration: Not detected
Rattus norvegicus [2]
  Concentration: Not detected
Rattus norvegicus [3]
  Protection: 44%
Rattus norvegicus [4]
  Protection: 11%
Rattus norvegicus [5]
  Concentration: Not detected
Rattus norvegicus [6]
  Protection: 44%
Rattus norvegicus [7]
  Concentration: Not detected
[8]
  P: 3000
[9]
  solubility: 1600 µg/mL
Rattus norvegicus [10]
  Protection: 17%
[11]
  solubility: 5 µg/mL
Rattus norvegicus [12]
  Protection: 11%
Rattus norvegicus [13]
  Recovery: 80%
Rattus norvegicus [14]
  Concentration: Not detected
Rattus norvegicus [15]
  Concentration: Not detected

## CC(C)C[C@H](NC(=O)C(O)C1OC(=O)CC1N)[C@@H]1Cc2cccc(O)c2C(=O)O1.Cl (stereo partly specified)
[16]
  concentration at 1 h: 800 ng/mL
[17]
  concentration at 3 h: 600 ng/mL
Rattus norvegicus [3]
  Protection: 66%
Rattus norvegicus [4]
  Protection: 44%
Rattus norvegicus [6]
  Protection: 78%
Rattus norvegicus [18]
  Recovery: 50%
Rattus norvegicus [10]
  Protection: 83%
Rattus norvegicus [19]
  Protection: 66%
Rattus norvegicus [12]
  Protection: 83%

## COc1ccc2c(c1)c(CC(=O)O)c(C)n2C(=O)c1ccc(Cl)cc1 [INDOMETHACIN]
Rattus norvegicus [20]
  EDmin: 3 mg/kg
Rattus norvegicus [21]
  ED50: 1.3 mg/kg
Rattus norvegicus [22]
  ED50: > 25 mg/kg
Cavia porcellus
  ED50: < 6 mg/kg
Rattus norvegicus [23]
  ED50: > 25 mg/kg

## Cn1cnc2c1c(=O)[nH]c(=O)n2C [THEOBROMINE]
[8]
  P: 0.1

## CNc1ccccc1
[8]
  P: > 19

## CCCCCNC1CC(=O)OC1C(O)C(=O)NC(CC(C)C)C1Cc2cccc(O)c2C(=O)O1 (stereo unspecified)
Rattus norvegicus [24]
  Concentration: 1200 ng/mL
Rattus norvegicus [25]
  Concentration: 800 ng/mL
Rattus norvegicus [3]
  Protection: 33%
Rattus norvegicus [4]
  Protection: 44%
Rattus norvegicus [26]
  Concentration: Not detected
Rattus norvegicus [6]
  Protection: 56%
[8]
  P: 1900
[9]
  solubility: 7300 µg/mL
Rattus norvegicus [27]
  Concentration: Not detected
Rattus norvegicus [10]
  Protection: 56%
[11]
  solubility: 330 µg/mL
Rattus norvegicus [12]
  Protection: 44%
Rattus norvegicus [13]
  Recovery: 50%
Rattus norvegicus [28]
  Concentration: 800 ng/mL
Rattus norvegicus [29]
  Concentration: 600 ng/mL
